Results on 1 compound are retold here after PMC3480690 (The Open Medicinal Chemistry Journal, 2012).

SMILES strings stand for the structures.

The assay deals with MCF-7 cells. The experiment in a line: MTT assay, cytotoxicity on MCF-7 cells. As to conditions: Homo sapiens, MCF7, 24 h, read-out: MTT assay IC50. The format is cell-based. In a few lines: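 Human breast cancer MCF-7 cells grown in DMEM with 10% FBS, penicillin and streptomycin at 37°C, 5% CO2. 10000 cells per well were seeded, cultured overnight, then exposed to test compound (1-200 µM) for 24 h. MTT at 0.5 mg/ml final was added for 3 h at 37°C. Formazan was dissolved in DMSO and read at 545 nm (630 nm reference). IC50 was taken from concentration-growth inhibition curves.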

As for `Cc1ccc(-c2cc(C(F)(F)F)nn2-c2ccc(S(N)(=O)=O)cc2)cc1` [Celecoxib], the IC50 was 87.7 µM.
